{"source": "paper PMC11387822", "about": "(Scientific Reports, 2024)", "key": {"BuChE": {"molecular_target": "BuChE (Homo sapiens, UniProt P06276)", "sequence (P06276 29-602)": "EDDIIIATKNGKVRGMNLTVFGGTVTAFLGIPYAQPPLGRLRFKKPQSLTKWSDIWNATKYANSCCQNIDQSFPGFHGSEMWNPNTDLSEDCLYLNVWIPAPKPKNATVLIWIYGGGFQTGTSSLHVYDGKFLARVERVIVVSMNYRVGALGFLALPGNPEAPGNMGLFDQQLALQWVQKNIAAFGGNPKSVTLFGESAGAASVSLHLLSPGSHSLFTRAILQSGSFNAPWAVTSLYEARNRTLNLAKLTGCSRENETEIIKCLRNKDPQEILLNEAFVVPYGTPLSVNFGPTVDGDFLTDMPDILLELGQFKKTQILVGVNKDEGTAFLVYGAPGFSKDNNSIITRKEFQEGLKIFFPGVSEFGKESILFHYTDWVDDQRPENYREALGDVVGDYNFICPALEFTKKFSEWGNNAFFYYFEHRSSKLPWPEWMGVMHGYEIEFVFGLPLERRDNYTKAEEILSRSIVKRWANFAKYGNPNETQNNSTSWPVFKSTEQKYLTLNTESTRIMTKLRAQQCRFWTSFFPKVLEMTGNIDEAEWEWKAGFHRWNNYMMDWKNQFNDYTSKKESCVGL", "assay": "In vitro BuChE inhibitory activity", "format": "biochemical", "conditions": "for BuChE IC50: mean ± SD (n = 3)"}, "BACE1": {"molecular_target": "BACE1 (Homo sapiens, UniProt P56817)", "sequence (P56817 46-501)": "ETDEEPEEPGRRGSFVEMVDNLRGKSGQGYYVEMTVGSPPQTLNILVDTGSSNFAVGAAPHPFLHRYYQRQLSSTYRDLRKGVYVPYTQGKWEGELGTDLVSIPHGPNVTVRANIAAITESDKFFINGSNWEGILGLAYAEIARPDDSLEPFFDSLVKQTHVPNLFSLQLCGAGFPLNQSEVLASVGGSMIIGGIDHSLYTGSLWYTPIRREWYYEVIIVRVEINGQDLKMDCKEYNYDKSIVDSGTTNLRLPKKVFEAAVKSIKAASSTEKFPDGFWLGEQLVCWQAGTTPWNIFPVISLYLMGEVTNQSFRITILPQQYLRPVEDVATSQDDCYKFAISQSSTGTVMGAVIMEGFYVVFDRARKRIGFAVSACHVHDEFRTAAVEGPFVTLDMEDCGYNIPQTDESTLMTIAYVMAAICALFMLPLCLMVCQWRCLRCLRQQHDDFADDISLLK", "assay": "BACE1 inhibitory activity, FRET-based assay kit", "format": "biochemical"}, "AChE [1]": {"molecular_target": "T1, AChE (Homo sapiens, UniProt P22303)", "T1 sequence (P22303 32-614)": "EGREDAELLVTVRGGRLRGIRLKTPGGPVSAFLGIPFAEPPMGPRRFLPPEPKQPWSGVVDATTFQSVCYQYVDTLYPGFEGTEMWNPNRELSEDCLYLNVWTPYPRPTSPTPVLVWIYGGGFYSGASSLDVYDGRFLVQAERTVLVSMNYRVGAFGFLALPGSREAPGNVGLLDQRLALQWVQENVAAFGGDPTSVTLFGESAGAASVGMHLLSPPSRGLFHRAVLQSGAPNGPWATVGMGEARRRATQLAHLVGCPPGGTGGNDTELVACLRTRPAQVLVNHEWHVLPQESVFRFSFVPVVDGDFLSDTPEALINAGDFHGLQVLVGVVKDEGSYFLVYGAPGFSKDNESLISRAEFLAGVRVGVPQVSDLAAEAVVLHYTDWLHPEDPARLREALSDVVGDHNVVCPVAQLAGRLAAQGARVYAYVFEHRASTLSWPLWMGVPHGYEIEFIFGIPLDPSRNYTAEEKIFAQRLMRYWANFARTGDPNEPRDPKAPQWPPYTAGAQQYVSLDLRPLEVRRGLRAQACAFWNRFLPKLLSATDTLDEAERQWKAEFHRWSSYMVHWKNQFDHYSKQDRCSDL", "assay": "In vitro AChE inhibitory activity", "format": "biochemical", "conditions": "for AChE IC50: mean ± SD (n = 3)"}, "AChE [2]": {"molecular_target": "T1, AChE", "assay": "Kinetic characterization of AChE inhibition", "format": "biochemical"}, "[3]": {"assay": "Metal chelating activity by UV-visible spectrometry, mole ratio method", "format": "physicochemical", "conditions": "UV 200-600 nm, methanol, 5d 20 μM, Fe3+ 0-50 μM, 30 min room temperature", "in_short": "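Test compound (20 μM in absolute methanol) was titrated with FeCl3 (0–50 μM Fe3+) and incubated 30 min at room temperature. UV absorption from 200 to 600 nm was recorded with and without Fe3+ in a 1 cm quartz cuvette. Complex stoichiometry was taken from the mole ratio method.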"}}, "note": "“Also recorded” adds a separate entry of the source."}
{"molecule": "Cn1cc(-c2cc(C(=O)NN=Cc3cccc([N+](=O)[O-])c3)no2)c2ccccc21", "note": "[Compound 5k, N'-(3-Nitrobenzylidene)-5-(1-methyl-1H-indol-3-yl)isoxazole-3-carbohydrazide]", "values": [{"measurement": "IC50", "setting": "BuChE", "result": "71.3 ± 0.76", "unit": "µM"}]}
{"molecule": "Cn1cc(-c2cc(C(=O)NN=Cc3cccc(Br)c3)no2)c2ccccc21", "note": "[Compound 5j, N'-(3-Bromobenzylidene)-5-(1-methyl-1H-indol-3-yl)isoxazole-3-carbohydrazide]", "values": [{"measurement": "IC50", "setting": "BACE1", "result": "1.99 ± 0.15", "unit": "µM"}, {"measurement": "AChE IC50", "setting": "AChE [1]", "result": "no potency"}]}
{"molecule": "Cn1cc(-c2cc(C(=O)NN=Cc3ccccc3O)no2)c2ccccc21", "note": "[Compound 5b, N'-(2-Hydroxybenzylidene)-5-(1-methyl-1H-indol-3-yl)isoxazole-3-carbohydrazide]", "values": [{"measurement": "IC50", "setting": "BACE1", "result": "2.79 ± 0.52", "unit": "µM"}, {"measurement": "IC50", "setting": "BuChE", "result": "92.8 ± 2.29", "unit": "µM"}]}
{"molecule": "COc1cccc(C=NNC(=O)c2cc(-c3cn(C)c4ccccc34)on2)c1", "note": "[Compound 5d, N'-(3-Methoxybenzylidene)-5-(1-methyl-1H-indol-3-yl)isoxazole-3-carbohydrazide]", "values": [{"measurement": "IC50", "setting": "BACE1", "result": "2.85 ± 0.09", "unit": "µM"}, {"measurement": "Ki", "setting": "AChE [2]", "result": 19.3, "unit": "µM"}, {"measurement": "inhibition pattern on AChE", "setting": "AChE [2]; Lineweaver-Burk: Km increased, Vmax unchanged", "result": "competitive"}, {"measurement": "metal chelating ability against Fe3+", "setting": "[3]", "result": "had biometal chelation ability"}, {"measurement": "BuChE IC50", "setting": "BuChE", "result": "no notable inhibition; also recorded: no potency"}, {"measurement": "IC50", "setting": "AChE [1]", "result": "29.5 ± 0.31", "unit": "µM"}]}
{"molecule": "COc1cccc(C=NNC(=O)c2cc(-c3cn(C)c4ccccc34)on2)c1O", "note": "[Compound 5g, N'-(2-Hydroxy-3-methoxybenzylidene)-5-(1-methyl-1H-indol-3-yl)isoxazole-3-carbohydrazide]", "values": [{"measurement": "IC50", "setting": "AChE [1]", "result": "63.8 ± 4.04", "unit": "µM"}]}
{"molecule": "Cn1cc(-c2cc(C(=O)NN=Cc3ccccc3)no2)c2ccccc21", "note": "[Compound 5a, N'-Benzylidene-5-(1-methyl-1H-indol-3-yl)isoxazole-3-carbohydrazide]", "values": [{"measurement": "BuChE IC50", "setting": "BuChE", "result": "no inhibitory potencies"}, {"measurement": "AChE IC50", "setting": "AChE [1]", "result": "no inhibitory potencies"}]}
{"molecule": "Cn1cc(-c2cc(C(=O)NN=Cc3ccccc3Cl)no2)c2ccccc21", "note": "[Compound 5i, N'-(2-Chlorobenzylidene)-5-(1-methyl-1H-indol-3-yl)isoxazole-3-carbohydrazide]", "values": [{"measurement": "AChE IC50", "setting": "AChE [1]", "result": "no potency"}]}
{"molecule": "Cn1cc(-c2cc(C(=O)NN=Cc3ccccc3F)no2)c2ccccc21", "note": "[Compound 5h, N'-(2-Fluorobenzylidene)-5-(1-methyl-1H-indol-3-yl)isoxazole-3-carbohydrazide]", "values": [{"measurement": "AChE IC50", "setting": "AChE [1]", "result": "no potency"}]}
